Experimental findings from the EternaBench riboswitch data are described below.

The subject of this series is MS2 coat protein. The series is described as follows: apparent Kd, MS2 coat protein; higher = weaker binding; RNA-MaP array; FMN 200 µM where present. Summed up:
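In 100 mM Tris-HCl pH 7.5, 80 mM KCl, 4 mM MgCl2, BSA, DTT, yeast tRNA and Tween-20, SNAP-549-labelled MS2 coat protein was titrated from 0.7 or 1.5 nM, doubling to 3 µM, over designs transcribed by stalled E. coli RNA polymerase on Illumina sequencing-chip clusters. This was done first without ligand, then with ligand held constant. After green signal was normalised to red-channel RNA signal and control-cluster median Fmax, the apparent Kd was taken as the median of filtered per-cluster binding-curve fits.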

Where [1] appears, read: designed as: OFF switch for flavin mononucleotide, no ligand.
Where [2] appears, read: ligand present: flavin mononucleotide, designed as: OFF switch for flavin mononucleotide.
The mark [3] stands for this setting: designed as: ON switch for flavin mononucleotide, no ligand.
The mark [4] stands for this setting: ligand present: flavin mononucleotide, designed as: ON switch for flavin mononucleotide.

By apparent Kd is commonly meant a dissociation constant that holds for the conditions of the assay. “AAUUAUUUUUGAGGAUAUGGUGGUGAAACACCACCAGAAGGCGAAAUAAACAUGAGGAUCACCCAUGUGAGCCUGAUGCUUAUG”: the “apparent Kd” value under setting [1] stood at 21.1 nM and the “apparent Kd” value under setting [2] came out at 55.8 nM.

For the sequence “GGACAUUUACAGAAGGGCAAGUUGGAUCGCGGAUAACGCGAUCCGACUUGCAGGAUAUGUUGAACAUGAGGAUCACCCAUGUCU”, the “apparent Kd” value is 7.99 nM under setting [3] and 8.52 nM under setting [4].

Take “GCUUCGGCUGUGAGGAUAUCGGGCCCGAAAGGGCCCGAGAAGGCACAUGAGGAUCACCCAUGUAAGGUUGAAGU”: the “apparent Kd” value under setting [1] came out at 18.8 nM and the “apparent Kd” value under setting [2] turned out to be 15.4 nM.

For the sequence “GACUUGCGCACAGGAUAUCCACGGAGCGGACGUGGAGAAGGGUGACAUGAGGAUCACCCAUGUACGUAAGUCUGGAUCACAUCC”, the “apparent Kd” value under setting [3] stood at 41.8 nM and the “apparent Kd” value under setting [4] is 19.5 nM.

In the case of “GGAUAGGACAGAGGAUAUACGUGCUAGAGAUUCUAGCAAAAUUUCCUCACAUGAGGAUCACCCAUGUAGAAGGCUGUCCUAUCG”, the “apparent Kd” value was determined as 15.6 nM under setting [1] and 321 nM under setting [2].

As to “UGCGGAUAUCGAGGAUAUGCGACGGGUUCUCACAUGAGGAUCACCCAUGUCCGCGGGCCUCAAAAGCAGAAGGCGAGUUCGGUU”, the “apparent Kd” value is, setting by setting: under setting [3], 376 nM; under setting [4], 10.6 nM.

Turning to “GCCAGUUAUGUAGGAUAUGCGAGGCGAGCCUGAGCAGAAGGACAUGAGGAUCACCCAUGUAUUGCGGUUUGAGUUCUGAUCGCU”, the “apparent Kd” value by setting is: under setting [1], 23.4 nM; under setting [2], 58.6 nM.

“ACAUGGUAUGUCAGGAUAUCUAACCGCAACGUUCUAGAGAAGGGACAUGAGGAUCACCCAUGUACGUUGUAAGA”: the “apparent Kd” value under setting [1] turned out to be 54.3 nM and the “apparent Kd” value under setting [2] amounted to 117 nM.

For “ACAUGUUUUGUAGGAUAUCACUUGUUAUGUUAUAUAUUUGUUAUAAUCUAUUGAGAAGGACAUUUACAUGAGGAUCACCCAUGU”, the “apparent Kd” value under setting [1] came out at 8.83 nM and the “apparent Kd” value under setting [2] is 7.08 nM.

For “GCUGACGAUGUAGGAUAUCUCGACGAUAAGUCGAGAGAAGGACAUGAGGAUCACCCAUGUACUCAAACGUCAGCGAGGAAACUC”, the “apparent Kd” value runs as follows: under setting [1], 18.7 nM; under setting [2], 27.6 nM.

On to “CCUCCCUGAGGAUAUCCACCCUCAUACAUGAGGAUCACCCAUGUUCAUCCGUGGCUACCCGGAGAAGGCAGCUCUC”, for which the “apparent Kd” value was 44.9 nM under setting [1] and 41.8 nM under setting [2].

Consider “AGGCGGGCAGGAUAUGCGUACUGACGGGAAAACUGAAUGGUACAUGAGGAUCACCCAUGUAGAAGGGCUUUGAA”, for which the “apparent Kd” value by setting is: under setting [1], 50.1 nM; under setting [2], 38.3 nM.

Turning to “UCGGUGCGAGGAUAUACGUUUGCGCGUUUUCGUUUGCGCGUACAUGAGGAUCACCCAUGUAGAAGGCGCGCGGC”, the “apparent Kd” value is, setting by setting: under setting [1], 12.4 nM; under setting [2], 13.7 nM.

“GUGGUCAGACAUGAGGAUCACCCAUGUGGAAUAAAUAACAGACAGGAUAUCAAAUAUAGGAUAUAUGAGAAGGGUCGAUUGGUG”: the “apparent Kd” value amounted to 99.5 nM under setting [3] and 84.3 nM under setting [4].

As for “AUCCAGCGAGGAUAUACAUAGAUUUUUUCGUUUUGUCUCGAACAUGAGGAUCACCCAUGUAGAAGGUGCUUCAC”, the “apparent Kd” value came out at 82.5 nM under setting [1] and 81 nM under setting [2].

As to “AAAAAACAUGAGGAUCACCCAUGUAAAAAUAUGGGAGGAUAUUCAAACACGAAAGUGAAAGAAGAAGGCCUAAAAA”, the “apparent Kd” value under setting [3] was determined as 66.6 nM and the “apparent Kd” value under setting [4] amounted to 23.3 nM.

As to “ACACAGCGAGGAUAUACAUGAGGAUCACCCAUGUGGUGGCGGUUACGGUAGGACUAGUGUAGAAGGUGCCGUGG”, the “apparent Kd” value was 480 nM under setting [1] and 414 nM under setting [2].

Take “UCACGGGACUGAGGAUAUACAUGAACUAUUUUUGUAGAAGGCAGAAUGUUAGAUUAUACACUAAACAUGAGGAUCACCCAUGUU”: the “apparent Kd” value reads like this: under setting [1], 19.1 nM; under setting [2], 16.1 nM.

For “UUUUAACAUGAGGAUCACCCAUGUGAGGAUAUCGAAAUUUAUAUUAAUAUUAAUAUUACGAGAAGGCACAUUUU”, the “apparent Kd” value reads like this: under setting [1], 77.8 nM; under setting [2], 101 nM.

As for “GGUACUCAAAGAGUACCAAUACGAACAUGAGGAUCACCCAUGUAGGAUAUGCUACUAAAAGAGUAGCAGAAGGACAUGUGCCUA”, the “apparent Kd” value worked out at 13.5 nM under setting [1] and 75.4 nM under setting [2].

Regarding “GGAUACGACAGAGGAUAUACGUGCUAGAGAUACUAGCAAAAUUUCCUCACAUGAGGAUCACCCAUGUAGAAGGCUGUCCUAUCG”, the “apparent Kd” value under setting [1] stood at 16.2 nM and the “apparent Kd” value under setting [2] was 337 nM.

For the sequence “UUUUUGUGAGGAUAUUAGUAGUAAAUGAAUAAAAUUAUUACUGAGAAGGCACAUGAGGAUCACCCAUGUUCCUU”, the “apparent Kd” value amounted to 15.1 nM under setting [1] and 71.8 nM under setting [2].

For “GCGUGCGAUAGGACGUCUGAGGGCAGAAGGCACAUGAGGAUCACCCAUGUAACGAUCUCUUCAAGUGAGGAUAUGUGCUCAUUG”, the “apparent Kd” value reads like this: under setting [1], 29.7 nM; under setting [2], 114 nM.

For “AACUCGUCAGGAUAUGCGCGCAGUUACUGCGCUUCGCAAUUGCAGAAGGGACAUGAGGAUCACCCAUGUAGGUC”, the “apparent Kd” value was found to be 42 nM under setting [1] and 45.4 nM under setting [2].
